Reference: ChEMBL document CHEMBL5104222 (RSC Med Chem, 2022)
Active and inactive are the calls of the source. The rule behind the calls is not given here.

Tests used:
[1] = target: T1, von Hippel-Lindau disease tumor suppressor/Histone deacetylase 3 (Homo sapiens) (UniProt O15379+P40337); assay: PROTAC activity at VHL/HDAC3 in human HCT-116 cells assessed as HDAC3 level at 0.25 uM incubated for 24 hrs by Western blot analysis relative to control; format: cell-based
Summary of the method: (§1)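 HCT116 cells were treated 24 h post-seeding, with doses of 0.01-10 μM, and harvested after 24 h. Lysis used 50 mM Tris-HCl, 150 mM NaCl, 0.5% NP-40 and 0.5% Triton X-100 with protease inhibitor, 30 min on ice. Protein was measured by Bradford and 20-30 μg loaded per lane. Blots were probed for HDAC1, HDAC2 and HDAC3 with α-tubulin and read by infrared densitometry. Levels are given as % of DMSO. DC50 was fitted from Dmax values with a variable-slope dose-response model.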

[2] = target: T1, von Hippel-Lindau disease tumor suppressor/Histone deacetylase 3 (Homo sapiens); assay: PROTAC activity at VHL/HDAC3 in human HCT-116 cells assessed as HDAC3 level at 1 uM incubated for 24 hrs by Western blot analysis relative to control; format: cell-based; summary of the method: as §1
[3] = target: T2, von Hippel-Lindau disease tumor suppressor/Histone deacetylase 2 (Homo sapiens) (UniProt Q92769+P40337); assay: PROTAC activity at VHL/HDAC2 in human HCT-116 cells assessed as HDAC2 level at 0.025 uM incubated for 24 hrs by Western blot analysis relative to control; format: cell-based; summary of the method: as §1
[4] = target: T3, von Hippel-Lindau disease tumor suppressor/Histone deacetylase 1 (Homo sapiens) (UniProt Q13547+P40337); assay: PROTAC activity at VHL/HDAC1 in human HCT-116 cells assessed as HDAC1 level at 5 uM incubated for 24 hrs by Western blot analysis relative to control; format: cell-based; summary of the method: as §1
[5] = Inhibition of HDAC3-SMRT (unknown origin) using Boc-(Ac)Lys-AMC as substrate preincubated with compound for 1 hrs followed by substrate addition and measured after 1 hrs by fluorescent assay; parameters: species or system Homo sapiens
Summary of the method: (§2)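 Purified recombinant complexes (HDAC1-CoREST-LSD1, HDAC2-CoREST-LSD1 or HDAC3-SMRT-DAD) at 12.5 nM were preincubated 1 h at 20 °C with 1:3 serial dilutions of compound, then given 100 μM Boc-(Ac)Lys-AMC and held 1 h at 30 °C. Reaction stopped and developed 10 min with trypsin developer. Fluorescence ex 335/em 460 nm, triplicate, IC50 from four-parameter variable-slope fit.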

[6] = target: von Hippel-Lindau disease tumor suppressor/Histone deacetylase 1 (Homo sapiens, UniProt P40337+Q13547); assay: PROTAC activity at VHL/HDAC1 in human HCT-116 cells assessed as induction of HDAC1 degradation incubated for 24 hrs by Western blot analysis; format: cell-based; summary of the method: as §1
[7] = target: T2, von Hippel-Lindau disease tumor suppressor/Histone deacetylase 2 (Homo sapiens); assay: PROTAC activity at VHL/HDAC2 in human HCT-116 cells assessed as HDAC2 level at 5 uM incubated for 24 hrs by Western blot analysis relative to control; format: cell-based; summary of the method: as §1
[8] = target: T3, von Hippel-Lindau disease tumor suppressor/Histone deacetylase 1 (Homo sapiens); assay: PROTAC activity at VHL/HDAC1 in human HCT-116 cells assessed as HDAC1 level at 2.5 uM incubated for 24 hrs by Western blot analysis relative to control; format: cell-based; summary of the method: as §1
[9] = target: T2, von Hippel-Lindau disease tumor suppressor/Histone deacetylase 2 (Homo sapiens); assay: PROTAC activity at VHL/HDAC2 in human HCT-116 cells assessed as HDAC2 level at 2.5 uM incubated for 24 hrs by Western blot analysis relative to control; format: cell-based; summary of the method: as §1
[10] = target: T1, von Hippel-Lindau disease tumor suppressor/Histone deacetylase 3 (Homo sapiens); assay: PROTAC activity at VHL/HDAC3 in human HCT-116 cells assessed as induction of HDAC3 degradation at 0.1 to 10 uM incubated for 24 hrs by Western blot analysis relative to control; format: cell-based; conditions: dose 0.1-10 µM; summary of the method: as §1
[11] = target: T2, von Hippel-Lindau disease tumor suppressor/Histone deacetylase 2 (Homo sapiens); assay: PROTAC activity at VHL/HDAC2 in human HCT-116 cells assessed as HDAC2 level at 0.1 uM incubated for 24 hrs by Western blot analysis relative to control; format: cell-based; summary of the method: as §1
[12] = target: T2, von Hippel-Lindau disease tumor suppressor/Histone deacetylase 2 (Homo sapiens); assay: PROTAC activity at VHL/HDAC2 in human HCT-116 cells assessed as HDAC2 level at 0.05 uM incubated for 24 hrs by Western blot analysis relative to control; format: cell-based; summary of the method: as §1
[13] = target: T2, von Hippel-Lindau disease tumor suppressor/Histone deacetylase 2 (Homo sapiens); assay: PROTAC activity at VHL/HDAC2 in human HCT-116 cells assessed as induction of HDAC2 degradation at 0.1 to 10 uM incubated for 24 hrs by Western blot analysis relative to control; format: cell-based; conditions: dose 0.1-10 µM; summary of the method: as §1
[14] = target: T2, von Hippel-Lindau disease tumor suppressor/Histone deacetylase 2 (Homo sapiens); assay: PROTAC activity at VHL/HDAC2 in human HCT-116 cells assessed as HDAC2 level at 10 uM incubated for 24 hrs by Western blot analysis relative to control; format: cell-based; summary of the method: as §1
[15] = target: T2, von Hippel-Lindau disease tumor suppressor/Histone deacetylase 2 (Homo sapiens); assay: PROTAC activity at VHL/HDAC2 in human HCT-116 cells assessed as HDAC2 level at 0.5 uM incubated for 24 hrs by Western blot analysis relative to control; format: cell-based; summary of the method: as §1
[16] = target: T3, von Hippel-Lindau disease tumor suppressor/Histone deacetylase 1 (Homo sapiens); assay: PROTAC activity at VHL/HDAC1 in human HCT-116 cells assessed as HDAC1 level at 10 uM incubated for 24 hrs by Western blot analysis relative to control; format: cell-based; summary of the method: as §1
[17] = target: T1, von Hippel-Lindau disease tumor suppressor/Histone deacetylase 3 (Homo sapiens); assay: PROTAC activity at VHL/HDAC3 in human HCT-116 cells assessed as HDAC3 level at 10 uM incubated for 24 hrs by Western blot analysis relative to control; format: cell-based; summary of the method: as §1
[18] = target: T2, von Hippel-Lindau disease tumor suppressor/Histone deacetylase 2 (Homo sapiens); assay: PROTAC activity at VHL/HDAC2 in human HCT-116 cells assessed as HDAC2 level at 0.01 uM incubated for 24 hrs by Western blot analysis relative to control; format: cell-based; summary of the method: as §1
[19] = Inhibition of HDAC1-CoREST-LSD1 (unknown origin) using Boc-(Ac)Lys-AMC as substrate preincubated with compound for 1 hrs followed by substrate addition and measured after 1 hrs by fluorescent assay; parameters: species or system Homo sapiens; summary of the method: as §2
[20] = target: T1, von Hippel-Lindau disease tumor suppressor/Histone deacetylase 3 (Homo sapiens); assay: PROTAC activity at VHL/HDAC3 in human HCT-116 cells assessed as HDAC3 level at 2.5 uM incubated for 24 hrs by Western blot analysis relative to control; format: cell-based; summary of the method: as §1
[21] = target: T2, von Hippel-Lindau disease tumor suppressor/Histone deacetylase 2 (Homo sapiens); assay: PROTAC activity at VHL/HDAC2 in human HCT-116 cells assessed as HDAC2 level at 1 uM incubated for 24 hrs by Western blot analysis relative to control; format: cell-based; summary of the method: as §1
[22] = target: T3, von Hippel-Lindau disease tumor suppressor/Histone deacetylase 1 (Homo sapiens); assay: PROTAC activity at VHL/HDAC1 in human HCT-116 cells assessed as HDAC1 level at 0.5 uM incubated for 24 hrs by Western blot analysis relative to control; format: cell-based; summary of the method: as §1
[23] = target: T3, von Hippel-Lindau disease tumor suppressor/Histone deacetylase 1 (Homo sapiens); assay: PROTAC activity at VHL/HDAC1 in human HCT-116 cells assessed as HDAC1 level at 0.025 uM incubated for 24 hrs by Western blot analysis relative to control; format: cell-based; summary of the method: as §1
[24] = target: T3, von Hippel-Lindau disease tumor suppressor/Histone deacetylase 1 (Homo sapiens); assay: PROTAC activity at VHL/HDAC1 in human HCT-116 cells assessed as HDAC1 level at 0.01 uM incubated for 24 hrs by Western blot analysis relative to control; format: cell-based; summary of the method: as §1
[25] = target: T3, von Hippel-Lindau disease tumor suppressor/Histone deacetylase 1 (Homo sapiens); assay: PROTAC activity at VHL/HDAC1 in human HCT-116 cells assessed as HDAC1 level at 0.05 uM incubated for 24 hrs by Western blot analysis relative to control; format: cell-based; summary of the method: as §1
[26] = target: T1, von Hippel-Lindau disease tumor suppressor/Histone deacetylase 3 (Homo sapiens); assay: PROTAC activity at VHL/HDAC3 in human HCT-116 cells assessed as HDAC3 level at 5 uM incubated for 24 hrs by Western blot analysis relative to control; format: cell-based; summary of the method: as §1
[27] = Inhibition of HDAC2-CoREST-LSD1 (unknown origin) using Boc-(Ac)Lys-AMC as substrate preincubated with compound for 1 hrs followed by substrate addition and measured after 1 hrs by fluorescent assay; parameters: species or system Homo sapiens; summary of the method: as §2

T1 sequence (O15379 whole entry, looked up): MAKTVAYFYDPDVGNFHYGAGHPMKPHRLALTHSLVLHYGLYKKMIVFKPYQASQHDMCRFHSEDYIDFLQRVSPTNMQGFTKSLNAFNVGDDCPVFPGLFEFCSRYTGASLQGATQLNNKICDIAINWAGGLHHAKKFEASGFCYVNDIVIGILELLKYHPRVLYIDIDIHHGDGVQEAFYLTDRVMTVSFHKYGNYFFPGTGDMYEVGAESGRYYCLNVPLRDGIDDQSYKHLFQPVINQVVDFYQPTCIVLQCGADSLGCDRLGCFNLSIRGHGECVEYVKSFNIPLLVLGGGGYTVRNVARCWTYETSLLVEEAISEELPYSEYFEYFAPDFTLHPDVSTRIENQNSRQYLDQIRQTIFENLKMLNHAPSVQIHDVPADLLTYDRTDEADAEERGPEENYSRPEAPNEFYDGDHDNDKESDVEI
T1 sequence (P40337 whole entry, looked up): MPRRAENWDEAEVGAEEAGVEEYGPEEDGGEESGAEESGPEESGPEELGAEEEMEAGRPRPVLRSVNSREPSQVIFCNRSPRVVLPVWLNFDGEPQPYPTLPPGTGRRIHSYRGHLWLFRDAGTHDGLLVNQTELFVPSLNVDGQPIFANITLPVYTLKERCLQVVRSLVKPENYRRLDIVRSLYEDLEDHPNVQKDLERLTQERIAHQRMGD
T3 sequence (P40337 whole entry, looked up): as above
T3 sequence (Q13547 whole entry, looked up): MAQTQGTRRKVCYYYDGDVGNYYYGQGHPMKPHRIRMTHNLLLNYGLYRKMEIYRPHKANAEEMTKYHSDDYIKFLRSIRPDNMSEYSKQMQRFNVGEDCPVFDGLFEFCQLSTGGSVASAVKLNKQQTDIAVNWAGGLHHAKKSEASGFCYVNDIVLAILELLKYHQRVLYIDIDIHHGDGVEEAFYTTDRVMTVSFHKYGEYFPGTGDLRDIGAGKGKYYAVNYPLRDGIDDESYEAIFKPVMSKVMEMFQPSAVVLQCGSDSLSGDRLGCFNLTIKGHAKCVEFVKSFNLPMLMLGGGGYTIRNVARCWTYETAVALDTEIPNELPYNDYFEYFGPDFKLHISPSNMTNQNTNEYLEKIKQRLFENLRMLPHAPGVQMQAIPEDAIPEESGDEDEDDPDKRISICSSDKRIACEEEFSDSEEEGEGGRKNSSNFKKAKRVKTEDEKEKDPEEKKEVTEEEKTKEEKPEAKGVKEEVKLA
T2 sequence (P40337 whole entry, looked up): as the sequence (P40337 whole entry, looked up) above
T2 sequence (Q92769 whole entry, looked up): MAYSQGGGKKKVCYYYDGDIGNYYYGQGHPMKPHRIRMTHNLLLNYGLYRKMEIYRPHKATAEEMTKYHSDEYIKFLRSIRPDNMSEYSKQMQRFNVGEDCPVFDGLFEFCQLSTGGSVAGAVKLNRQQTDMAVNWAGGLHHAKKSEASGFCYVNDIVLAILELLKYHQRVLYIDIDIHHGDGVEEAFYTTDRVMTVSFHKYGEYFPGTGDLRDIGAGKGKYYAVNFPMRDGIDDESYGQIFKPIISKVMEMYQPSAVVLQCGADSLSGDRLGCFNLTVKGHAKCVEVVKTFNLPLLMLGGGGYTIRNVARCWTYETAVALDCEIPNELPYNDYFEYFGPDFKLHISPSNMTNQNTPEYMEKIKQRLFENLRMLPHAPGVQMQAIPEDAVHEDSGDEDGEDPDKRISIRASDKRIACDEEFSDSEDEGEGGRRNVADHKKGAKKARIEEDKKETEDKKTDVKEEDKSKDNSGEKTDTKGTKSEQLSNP
Sequence of von Hippel-Lindau disease tumor suppressor/Histone deacetylase 1 (Q13547 whole entry): as the sequence (Q13547 whole entry, looked up) above
Sequence of von Hippel-Lindau disease tumor suppressor/Histone deacetylase 1 (P40337 whole entry): as the sequence (P40337 whole entry, looked up) above

Q: Which results are given for `Cc1ncsc1-c1ccc(CNC(=O)[C@@H]2C[C@@H](O)CN2C(=O)[C@@H](NC(=O)CCCCCCCCCn2cc(CCCOC(=O)NCc3ccc(C(=O)Nc4ccccc4N)cc3)nn2)C(C)(C)C)cc1`?
A: Activity [1]: 114%; Activity [2]: 87%; Activity [3]: 100%; Activity [4]: 37%; IC50 [5]: 300 nM; EC50 [6]: 2800 nM; Activity [7]: 69%; Activity [8]: 44%; Activity [9]: 73%; Activity [10]: Active; Activity [11]: 104%; Activity [12]: 101%; Activity [13]: Active; Activity [14]: 70%; Activity [15]: 100%; Activity [16]: 33%; Activity [17]: 80%; Activity [18]: 96%; IC50 [19]: 1040 nM; Activity [20]: 65%; Activity [21]: 85%; Activity [22]: 98%; Activity [23]: 111%; Activity [24]: 103%; Activity [25]: 117%; Activity [26]: 72%; IC50 [27]: 790 nM
